TLR4 MyD88 comp: TLR4-MyD88 interaction inhibition in cells | O00206+Q99836 | HeLa CL3-4 TLR4/MyD88 BLA complementation, FRET ratio | inhibition, % at 8.4 µM | 200,000 tested, 0.18% active | AID 861; in the data active = inhibition above about 25%;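 also: 0% = vehicle and 100% = reference inhibitor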
NOD2 RIPK2 PPI: NOD2-RIPK2 protein interaction inhibition. CHO BLA complementation NOD2-RIPK2, CCF4 ratio. inhibition, % at 4.98 µM. 360,000 tested, 0.38% active. AID 624267; in the data active = inhibition above about 21%;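 also: 0% = vehicle only and 100% = reference blocker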
Target sequence (O43353 whole entry, looked up): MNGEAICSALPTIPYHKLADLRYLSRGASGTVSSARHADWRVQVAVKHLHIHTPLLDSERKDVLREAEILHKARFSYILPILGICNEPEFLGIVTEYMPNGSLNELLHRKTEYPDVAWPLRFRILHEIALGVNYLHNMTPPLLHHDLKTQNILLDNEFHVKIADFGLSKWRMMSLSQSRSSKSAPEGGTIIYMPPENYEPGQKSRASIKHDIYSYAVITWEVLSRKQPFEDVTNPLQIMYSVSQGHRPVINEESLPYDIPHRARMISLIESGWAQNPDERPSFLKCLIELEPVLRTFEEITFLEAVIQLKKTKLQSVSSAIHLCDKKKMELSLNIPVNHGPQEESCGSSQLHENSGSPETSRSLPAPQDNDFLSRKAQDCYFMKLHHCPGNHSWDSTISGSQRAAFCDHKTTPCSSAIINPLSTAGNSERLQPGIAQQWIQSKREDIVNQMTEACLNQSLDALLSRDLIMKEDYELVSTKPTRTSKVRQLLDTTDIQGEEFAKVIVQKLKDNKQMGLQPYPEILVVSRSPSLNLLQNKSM
TLR9-MyD88 inh: inhibitors of human TLR9-MyD88 binding; inhibition, % at 4.98 µM; 340,000 tested, 0.21% active; CHO BLA complementation TLR9-MyD88, CCF4 FRET ratio; AID 504734; Q9NR96+Q99836;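 active = inhibition above the mean over all tested compounds plus 3 SD, cut at about 21% in these data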;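 also: 0% = DMSO only wells and 100% = clavulanate BLA inhibitor control wells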
CHOP UPR activ: apoptotic UPR (CHOP) activation; CHO-CHOP luciferase reporter, luminescence; percent of tunicamycin response over DMSO baseline; activation, % at 10 µM; 330,000 tested, 0.34% active; AID 449763;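 active = at 10 µM dose, activation of 40% or more, normalized to positive control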;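 also: 100% = tunicamycin at 10 µg/mL and 0% = DMSO alone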
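System: CHO-CHOP luciferase reporter cell line | Buffer or medium: F12 medium containing 10% fetal bovine serum | Doses: One dose, 10 µM in 0.5% DMSO | Times: 6 h compound exposure at 37 °C after overnight seeding | Signal: Luciferase luminescence | Read-out: % activation vs tunicamycin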
UPR XBP1 act: activators of adaptive arm of unfolded protein response (XBP1); CHO-XBP1 luciferase reporter, IRE1-XBP1 UPR activation, luminescence; percent of tunicamycin response, DMSO as zero; activation, % at 20 µM; 330,000 tested, 0.33% active;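 active = versus positive control, 20 µM dose yields 30% or more activation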;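 also: 100% = tunicamycin at 10 µg/mL and 0% = DMSO only wells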
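Assay system: IRE1-XBP1 luciferase reporter CHO line. Input: 1000 cells/well. Buffer or medium: F12 with 10% serum. Doses: 20 µM, 1% DMSO. Times: overnight seeding at 37 °C, 6 h compound treatment at 37 °C. Technique: Steady-Glo luciferase glow luminescence, 10 min after reagent addition.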
CHOP inh: blocks CHOP induction under ER stress. CHO-K1 CHOP-promoter luciferase, tunicamycin-induced, 15-18 h. inhibition, % at 10 µM. 220,000 tested, 3.8% active. AID 2732;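 active = compounds that reduced the stress-induced luciferase reporter signal by more than about 70% of percent inhibition, limit read from the data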;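 also: 0% = tunicamycin plus vehicle and 100% = wells without tunicamycin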
* marks the source's active call; other numbers are inactive results. The full list was thinned out, with hits kept by preference.

Clc1cccc(CSc2ncn(-c3ccccc3)n2)c1 was read as TLR4 MyD88 comp 4, NOD2 RIPK2 PPI -11, TLR9-MyD88 inh 3, CHOP UPR activ 5, UPR XBP1 act 5 and CHOP inh 93*.
Screening O=C(Nc1ccc(N2CCOCC2)cc1)Nc1ccc(Cl)c(Cl)c1 returned TLR4 MyD88 comp 2, NOD2 RIPK2 PPI 1, TLR9-MyD88 inh 2, CHOP UPR activ 4, UPR XBP1 act 3 and CHOP inh 79*.
NC(CSC(c1ccccc1)(c1ccccc1)c1ccc2c(c1)OCO2)C(=O)O (stereo not drawn) was read as NOD2 RIPK2 PPI -4 and TLR9-MyD88 inh -8.
`CC(=C\c1ccccc1)/C=C1/SC(=S)N(CCC(=O)Nc2ccccn2)C1=O` gave TLR4 MyD88 comp 4, CHOP UPR activ 0, UPR XBP1 act -3 and CHOP inh 9.
COc1ccc(NS(=O)(=O)c2ccc(N3CCCC3=O)cc2)cn1 was read as TLR4 MyD88 comp 14, NOD2 RIPK2 PPI 0, TLR9-MyD88 inh -4, CHOP UPR activ -1, UPR XBP1 act -2 and CHOP inh 3.
Screening COc1ccc(-c2nc(CSCC(=O)N3CCN(c4cccc(C)c4)C(C)C3)c(C)o2)cc1OC (stereo not drawn) returned TLR4 MyD88 comp -9, NOD2 RIPK2 PPI 2, TLR9-MyD88 inh -7, CHOP UPR activ 1, UPR XBP1 act 0 and CHOP inh 76*.
`CCN1CC(c2ccccc2)C(c2ccc(Cl)cc2)=N1` (stereo not drawn) gave TLR4 MyD88 comp -1, NOD2 RIPK2 PPI 3, TLR9-MyD88 inh -9, CHOP UPR activ 0, UPR XBP1 act -1 and CHOP inh 79*.
`COc1ccc(Nc2nc(C)cc(=O)[nH]2)c(OC)c1` gave TLR4 MyD88 comp -14, NOD2 RIPK2 PPI -4, TLR9-MyD88 inh 2, CHOP UPR activ 0, UPR XBP1 act -2 and CHOP inh 19.
For S=C(NCCCN1CCOCC1)Nc1ccc(Nc2ccccc2)cc1 the results were TLR4 MyD88 comp 3, NOD2 RIPK2 PPI 2, TLR9-MyD88 inh 4, CHOP UPR activ 1, UPR XBP1 act 0 and CHOP inh -2.
O=C(COC(=O)CSc1ccc2ccccc2c1Br)NC1CC1 was read as TLR4 MyD88 comp 4, NOD2 RIPK2 PPI -15, TLR9-MyD88 inh 0, CHOP UPR activ 0, UPR XBP1 act -2 and CHOP inh 1.
For Cc1cc(C(=O)COC(=O)c2ccccc2Br)c(C)n1CC1CCCO1 (stereo not drawn) the results were NOD2 RIPK2 PPI -4, TLR9-MyD88 inh -2, CHOP UPR activ -9, UPR XBP1 act -7 and CHOP inh 77*.
Screening Cc1nc2cc(-c3ccccc3)nn2c(C)c1CCC(=O)N1CCN(c2ccccn2)CC1 returned TLR4 MyD88 comp -9 and CHOP inh 71*.
C#CCOCCOCCOCCNc1nc(N2CCN(C(=O)CCCCCCCCCCNC(=O)Cn3cc(C[C@@H](C)O)nn3)CC2)nc(N2CCN(C(=O)CCCCCCCCCCNC(=O)[C@H](CCCN=C(N)N)n3cc(C[C@@H](C)CC)nn3)CC2)n1 was read as NOD2 RIPK2 PPI 24*, TLR9-MyD88 inh 19, CHOP UPR activ 1 and UPR XBP1 act 4.
Screening O=C(COC(=O)c1cccnc1Cl)NCc1ccco1 returned TLR4 MyD88 comp 4, NOD2 RIPK2 PPI 3, TLR9-MyD88 inh -7, CHOP UPR activ 8, UPR XBP1 act 1 and CHOP inh -6.
For CCCCCn1c(N2CCN(c3cccc(Cl)c3)CC2)nc2c1c(=O)[nH]c(=O)n2C the results were TLR4 MyD88 comp -10, NOD2 RIPK2 PPI 3, TLR9-MyD88 inh -2, CHOP UPR activ -2, UPR XBP1 act 14 and CHOP inh 87*.
Screening CCc1ccc(NC(=O)c2cnc(N3CCN(c4ccccn4)CC3)c3ccccc23)cc1 returned TLR4 MyD88 comp -1, NOD2 RIPK2 PPI -13, CHOP UPR activ 10, UPR XBP1 act -2 and CHOP inh 75*.
`NC(N)=NCCSSCCN=C(N)N` gave CHOP inh 7.
`Cc1ccc(N(CC(O)CON=C2c3ccccc3-c3ccccc32)S(C)(=O)=O)cc1` (stereo not drawn) gave TLR4 MyD88 comp 4, NOD2 RIPK2 PPI -2, TLR9-MyD88 inh -1, CHOP UPR activ -1, UPR XBP1 act -3 and CHOP inh 91*.
Screening O=C(Nc1nccs1)c1c(O)c2cccc3c2n(c1=O)CCC3 returned TLR4 MyD88 comp -3, CHOP UPR activ 13, UPR XBP1 act 3 and CHOP inh 108*.
For CCN(CC)C(=O)C1=C(C)N(CCCOC)C(=O)C(CC(=O)NCc2cccs2)C1 (stereo not drawn) the results were NOD2 RIPK2 PPI 1 and TLR9-MyD88 inh 1.
For COC(=O)CCn1nnc(-c2ccc(C(C)C)cc2)n1 the results were TLR4 MyD88 comp 1, NOD2 RIPK2 PPI 4, TLR9-MyD88 inh 0, CHOP UPR activ -8, UPR XBP1 act -8 and CHOP inh 88*.
For Cc1ccc(S(=O)(=O)NCCSCc2ccccc2)cc1 the results were TLR4 MyD88 comp -14, NOD2 RIPK2 PPI -1, TLR9-MyD88 inh 9, CHOP UPR activ 1, UPR XBP1 act -2 and CHOP inh 22.
Cc1cc(C(=O)N/N=C/c2cc(Br)ccc2OC(=O)c2ccc(Br)cc2)n[nH]1 was read as TLR4 MyD88 comp 9, CHOP UPR activ 4, UPR XBP1 act 8 and CHOP inh 67.
Screening COc1cccc(-c2csc(N3CCN(C(=S)Nc4ccccc4)CC3)n2)c1 returned TLR4 MyD88 comp 8, NOD2 RIPK2 PPI 6, TLR9-MyD88 inh -1, CHOP UPR activ 1, UPR XBP1 act -1 and CHOP inh 39.
Screening CCOC(=O)/C(C#N)=N\Nc1cc(Cl)ccc1OC returned NOD2 RIPK2 PPI 7, TLR9-MyD88 inh 7, CHOP UPR activ 0, UPR XBP1 act -1 and CHOP inh -9.
Cc1cc(NC(=O)C2CC(c3cccc(Br)c3)=NO2)no1 (stereo not drawn) was read as TLR4 MyD88 comp -7, NOD2 RIPK2 PPI 6, TLR9-MyD88 inh -1, CHOP UPR activ -1, UPR XBP1 act 0 and CHOP inh 73*.
`C=CCc1ccccc1OCC(O)CN1CCN(CCN2C(=O)c3cccc4cccc(c34)C2=O)CC1` (stereo not drawn) gave TLR4 MyD88 comp 2, NOD2 RIPK2 PPI 4, TLR9-MyD88 inh -2, CHOP UPR activ 2, UPR XBP1 act -1 and CHOP inh 86*.
Screening C=CCSc1nc2ccccc2n1C(=O)/C=C/c1ccc(OC)c(OC)c1 returned TLR4 MyD88 comp -1, NOD2 RIPK2 PPI 2, TLR9-MyD88 inh 0 and CHOP inh 109*.
